{"source": "ChEMBL document CHEMBL4138082", "about": "(Eur J Med Chem, 2017)", "key": {"HepG2 [1]": {"system": "HepG2", "assay": "Induction of apoptosis in human HepG2 cells assessed as early apoptotic cells at 0.25 uM after 48 hrs in presence of hemoglobin by Annexin V-APC/7-AAD staining based flow cytometry (reference value: 3.18%)", "format": "functional"}, "HepG2 [2]": {"system": "HepG2", "assay": "Induction of apoptosis in human HepG2 cells assessed as early apoptotic cells at 0.125 uM after 48 hrs by […] based flow cytometry (reference value: 3.18%)", "format": "functional"}, "HepG2 [3]": {"system": "HepG2", "assay": "Downregulation of survivin expression in human HepG2 cells after 24 hrs by protein array assay", "format": "functional, cell-based", "procedure,_shortened": "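Lysates from HepG-2 cells treated 24 h were incubated overnight at 4 °C on a membrane array of 35 apoptosis-related proteins. A biotinylated detection antibody cocktail was then applied for 1 h at room temperature. Relative expression was read from chemiluminescent spots by densitometry.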"}, "HepG2 [4]": {"system": "HepG2", "assay": "Induction of apoptosis in human HepG2 cells assessed as necrotic cells at 0.125 uM after 48 hrs by Annexin V-APC/7-AAD staining based flow cytometry (reference value: 2.40%)", "format": "functional"}, "HepG2 [5]": {"system": "HepG2", "assay": "Upregulation of Bax level in human HepG2 cells up to 0.25 uM after 48 hrs by Western blot method", "format": "functional, cell-based"}, "HepG2 [6]": {"system": "HepG2", "assay": "Induction of apoptosis in human HepG2 cells assessed as late apoptotic cells at 0.0625 uM after 48 hrs in presence of hemoglobin by Annexin V-APC/7-AAD staining based flow cytometry (reference value: 3.36%)", "format": "functional"}, "HepG2 [7]": {"system": "HepG2", "assay": "Cell cycle arrest in human HepG2 cells assessed as G1 phase accumulation at 0.0625 uM after 48 hrs by propidium iodide staining based flow cytometry (reference value: 32.74%)", "format": "functional", "procedure,_shortened": "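HepG-2 cells were plated and grown 24 h at 37 °C, then treated 48 h at 0, 0.0625, 0.125 or 0.25 µM, with 0.1% DMSO as control. Cells were fixed overnight in 70% ethanol at 4 °C, treated with RNase A and stained with propidium iodide. DNA content was measured by flow cytometry to give cell-cycle phase distribution.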"}, "HepG2 [8]": {"system": "HepG2", "assay": "Cell cycle arrest in human HepG2 cells assessed as S phase accumulation at 0.25 uM after 48 hrs in presence of hemoglobin by propidium iodide staining based flow cytometry (reference value: 36.40%)", "format": "functional"}, "HepG2 [9]": {"system": "HepG2", "assay": "Induction of mitochondrial membrane potential loss in human HepG2 cells measured after 48 hrs by JC-1 staining based flow cytometry", "format": "functional, cell-based", "procedure,_shortened": "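After 48 h exposure to 0.0625, 0.125 or 0.25 mM (so in the source) or vehicle, HepG-2 cells washed in PBS and stained with JC-1 in the dark. Flow cytometry scored cells with healthy (red aggregate) versus collapsed (green monomer) mitochondrial membrane potential.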"}, "PC-3": {"system": "PC-3", "assay": "Antiproliferative activity against human PC3 cells after 72 hrs by MTT assay", "format": "functional, cell-based", "details": "PC-3, 72 h", "procedure,_shortened": "(§1)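 MTT assay. Cells were seeded and grown 24 h at 37 °C in 5% CO2, then exposed to compound or left untreated for 72 h. MTT (5 mg/mL stock) was added for 4 h and the formazan dissolved in DMSO. OD was read at 570 nm. IC50 is the concentration giving 50% growth inhibition, reported as mean ± SD of three independent experiments. Vehicle reference was 0.1% DMSO.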"}, "HepG2 [10]": {"system": "HepG2", "assay": "Induction of apoptosis in human HepG2 cells assessed as late apoptotic cells at 0.125 uM after 48 hrs by […] (reference value: 3.36%)", "format": "functional"}, "HepG2 [11]": {"system": "HepG2", "assay": "Antiproliferative activity against human HepG2 cells after 72 hrs by MTT assay", "format": "functional, cell-based", "details": "HepG2, 72 h", "procedure,_shortened": "as §1"}, "HepG2 [12]": {"system": "HepG2", "assay": "Induction of apoptosis in human HepG2 cells assessed as cell population with intact mitochondrial membrane potential at 0.25 uM measured after 48 hrs by JC-1 staining based flow cytometry (reference value: 98.51%)", "format": "functional", "procedure,_shortened": "(§2)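 HepG-2 cells were exposed 48 h to 0.0625, 0.125 or 0.25 µM or to vehicle, then washed in PBS and stained with JC-1 in the dark. Red aggregate versus green monomer fluorescence was measured by flow cytometry to give the percentages of cells with healthy versus collapsed mitochondrial membrane potential.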"}, "HepG2 [13]": {"system": "HepG2", "assay": "Induction of apoptosis in human HepG2 cells assessed as cell population with intact mitochondrial membrane potential at 0.0625 uM measured after 48 hrs by JC-1 staining based flow cytometry (reference value: 98.51%)", "format": "functional", "procedure,_shortened": "as §2"}, "HepG2 [14]": {"system": "HepG2", "assay": "Induction of apoptosis in human HepG2 cells assessed as early apoptotic cells at 0.25 uM after 48 hrs by […] based flow cytometry (reference value: 3.18%)", "format": "functional"}, "HepG2 [15]": {"system": "HepG2", "assay": "Upregulation of total Cyt c level in human HepG2 cells up to 0.25 uM after 48 hrs by Western blot method", "format": "functional, cell-based"}, "HepG2 [16]": {"system": "HepG2", "assay": "Induction of apoptosis in human HepG2 cells assessed as necrotic cells at 0.0625 uM after 48 hrs by Annexin V-APC/7-AAD staining based flow cytometry (reference value: 2.40%)", "format": "functional"}, "HepG2 [17]": {"system": "HepG2", "assay": "Cell cycle arrest in human HepG2 cells assessed as G1 phase accumulation at 0.0625 uM after 48 hrs in presence of hemoglobin by propidium iodide staining based flow cytometry (reference value: 52.93%)", "format": "functional"}, "HepG2 [18]": {"system": "HepG2", "assay": "Induction of apoptosis in human HepG2 cells assessed as cell population with mitochondrial membrane potential loss at 0.25 uM measured after 48 hrs by JC-1 staining based flow cytometry (reference value: 1.49%)", "format": "functional", "procedure,_shortened": "as §2"}, "HepG2 [19]": {"system": "HepG2", "assay": "Induction of apoptosis in human HepG2 cells assessed as chromatin condensation at 0.0625 to 0.25 uM measured after 48 hrs by Hoechst 33258 staining based fluorescent microscopic analysis", "format": "functional, cell-based", "procedure,_shortened": "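After 48 h exposure to 0.0625, 0.125 or 0.25 µM, or to 0.1% DMSO vehicle, HepG-2 cells were stained with Hoechst 33258. Nuclear morphology, including chromatin condensation and fragmentation, was inspected by fluorescence microscopy.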"}, "HepG2 [20]": {"system": "HepG2", "assay": "Induction of apoptosis in human HepG2 cells after 48 hrs by […]", "format": "functional, cell-based"}, "HepG2 [21]": {"system": "HepG2", "assay": "Induction of apoptosis in human HepG2 cells assessed as viable cells at 0.25 uM after 48 hrs by Annexin V-APC/7-AAD staining based flow cytometry (reference value: 91.07%)", "format": "functional", "details": "HepG2, 48 h, read-out: Activity"}, "[22]": {"assay": "Drug metabolism in human L02 cells assessed as NO release by measuring nitrite formation at 100 uM after 1 hr by Griess assay", "format": "ADME, cell-based", "details": "l02, 1 h", "procedure,_shortened": "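HepG-2 or L-02 cells were exposed to 100 µM of each compound for 60 min and then harvested. Lysates were mixed with Griess reagent for 10 min at 37 °C and absorbance was read at 550 nm. NO release is expressed as nitrite, reported as mean ± SD of three independent experiments.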"}, "HepG2 [23]": {"system": "HepG2", "assay": "Cell cycle arrest in human HepG2 cells assessed as G1 phase accumulation at 0.125 uM after 48 hrs in presence of hemoglobin by propidium iodide staining based flow cytometry (reference value: 52.93%)", "format": "functional"}, "HepG2 [24]": {"system": "HepG2", "assay": "Induction of apoptosis in human HepG2 cells assessed as cell population with mitochondrial membrane potential loss at 0.125 uM measured after 48 hrs by JC-1 staining based flow cytometry (reference value: 1.49%)", "format": "functional", "procedure,_shortened": "as §2"}}, "note": "Activity calls are given as the source filed them. The calls are words filed in the database; no cut-off is given here.", "data": [{"smiles": "C[C@H]1CCC/C=C/[C@@H]2C[C@H](OC(=O)CCCC(=O)OCCOc3no[n+]([O-])c3S(=O)(=O)c3ccccc3)C[C@H]2[C@H](OC(=O)CCCC(=O)OCCOc2no[n+]([O-])c2S(=O)(=O)c2ccccc2)/C=C/C(=O)O1", "values": [{"measurement": "Activity", "setting": "HepG2 [1]", "value": 8.7, "unit": "%"}, {"measurement": "Activity", "setting": "HepG2 [2]", "value": 13.23, "unit": "%"}, {"measurement": "Activity", "setting": "HepG2 [3]", "value": "Active"}, {"measurement": "Activity", "setting": "HepG2 [4]", "value": 2.4, "unit": "%"}, {"measurement": "Activity", "setting": "HepG2 [5]", "value": "Active"}, {"measurement": "Activity", "setting": "HepG2 [6]", "value": 6.68, "unit": "%"}, {"measurement": "Activity", "setting": "HepG2 [7]", "value": 32.84, "unit": "%"}, {"measurement": "Activity", "setting": "HepG2 [8]", "value": 22.37, "unit": "%"}, {"measurement": "Activity", "setting": "HepG2 [9]", "value": "Dose-dependent effect"}, {"measurement": "IC50", "setting": "PC-3", "value": 25, "unit": "nM"}, {"measurement": "Activity", "setting": "HepG2 [10]", "value": 21.42, "unit": "%"}, {"measurement": "IC50", "setting": "HepG2 [11]", "value": 180, "unit": "nM"}, {"measurement": "Activity", "setting": "HepG2 [12]", "value": 39.86, "unit": "%"}, {"measurement": "Activity", "setting": "HepG2 [13]", "value": 83.42, "unit": "%"}, {"measurement": "Activity", "setting": "HepG2 [14]", "value": 15.03, "unit": "%"}, {"measurement": "Activity", "setting": "HepG2 [15]", "value": "Active"}, {"measurement": "Activity", "setting": "HepG2 [16]", "value": 3, "unit": "%"}, {"measurement": "Activity", "setting": "HepG2 [17]", "value": 68.06, "unit": "%"}, {"measurement": "Activity", "setting": "HepG2 [18]", "value": 60.14, "unit": "%"}, {"measurement": "Activity", "setting": "HepG2 [19]", "value": "Active"}, {"measurement": "Activity", "setting": "HepG2 [20]", "value": "Dose-dependent effect"}, {"measurement": "viability at 0.25 µM", "setting": "HepG2 [21]", "value": 39.3, "unit": "%"}, {"measurement": "Drug metabolism", "setting": "[22]", "value": 22.4, "unit": "µM"}, {"measurement": "Activity", "setting": "HepG2 [23]", "value": 63.24, "unit": "%"}, {"measurement": "Activity", "setting": "HepG2 [24]", "value": 35.45, "unit": "%"}]}]}
